Source: article PMC8177775 (Cancer Science, 2021)

Tested on: Japanese patients with solid tumors
Experiment: Phase I dose-escalation study: safety, tolerability, DLT and MTD
Assay type: in vivo, human
Settings: for Tolerability: dose level of up to 90 mg
Procedure, shortened: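 Oral test compound (tosylate salt) was given QD on days 1–21 of 28-day cycles in cohorts of 3–6 patients at 60, 90 or 120 mg. Escalation used a modified continual reassessment method (Bayesian logistic regression, escalation with overdose control). DLT window was cycle 1 (28 days). AEs were coded with MedDRA 18.0 and graded by CTCAE v4.0 (Japanese). Analysis covered patients receiving ≥1 dose.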

[1] = Cohort 3 120 mg/d (n = 4), All grades
[2] = Cohort 3 120 mg/d (n = 4), Grade ≥ 3

CC1(C)CCC2(CC1)N[C@@H](C(=O)N[C@@H]1CC[C@@H](C(N)=O)OC1)[C@H](c1ccnc(Cl)c1F)[C@]21C(=O)Nc2cc(Cl)ccc21 [milademetan, Milademetan]
TEAE: Hypophosphataemic rickets [1]: 0 (0.0) n (%) | TEAE: Jaundice cholestatic [1]: 0 (0.0) n (%) | TEAE: Lymphangiosis carcinomatosa [1]: 0 (0.0) n (%) | TEAE: Lymphocyte count decreased [1]: 2 (50.0) n (%) | TEAE: Nausea [1]: 3 (75.0) n (%) | TEAE: Neutrophil count decreased [1]: 2 (50.0) n (%) | TEAE: Platelet count decreased [1]: 3 (75.0) n (%) | TEAE: Pyrexia [1]: 1 (25.0) n (%) | TEAE: Sepsis [1]: 1 (25.0) n (%) | TEAE: Urinary tract infection [1]: 0 (0.0) n (%) | TEAE: Vomiting [1]: 2 (50.0) n (%) | TEAE: White blood cell count decreased [1]: 2 (50.0) n (%) | TEAE: Alanine aminotransferase increased [2]: 1 (25.0) n (%) | TEAE: Anemia [2]: 0 (0.0) n (%) | TEAE: Aspartate aminotransferase increased [2]: 1 (25.0) n (%) | TEAE: Constipation [2]: 0 (0.0) n (%) | TEAE: Decreased appetite [2]: 0 (0.0) n (%) | TEAE: Diarrhea [2]: 0 (0.0) n (%) | TEAE: Disease progression [2]: 1 (25.0) n (%) | TEAE: Fatigue [2]: 0 (0.0) n (%) | TEAE: Hypoalbuminemia [2]: 0 (0.0) n (%) | TEAE: Hyponatremia [2]: 1 (25.0) n (%) | TEAE: Hypophosphataemic rickets [2]: 0 (0.0) n (%) | TEAE: Jaundice cholestatic [2]: 0 (0.0) n (%) | TEAE: Lymphangiosis carcinomatosa [2]: 0 (0.0) n (%) | TEAE: Lymphocyte count decreased [2]: 1 (25.0) n (%) | TEAE: Nausea [2]: 0 (0.0) n (%) | TEAE: Neutrophil count decreased [2]: 1 (25.0) n (%) | TEAE: Platelet count decreased [2]: 3 (75.0) n (%) | TEAE: Pyrexia [2]: 0 (0.0) n (%) | TEAE: Sepsis [2]: 1 (25.0) n (%) | TEAE: Urinary tract infection [2]: 0 (0.0) n (%) | TEAE: Vomiting [2]: 0 (0.0) n (%) | TEAE: White blood cell count decreased [2]: 1 (25.0) n (%) | TEAE: Alanine aminotransferase increased (Total (n = 18), All grades): 4 (22.2) n (%) | TEAE: Anemia (Total (n = 18), All grades): 9 (50.0) n (%) | TEAE: Aspartate aminotransferase increased (Total (n = 18), All grades): 4 (22.2) n (%) | TEAE: Constipation (Total (n = 18), All grades): 5 (27.8) n (%) | TEAE: Decreased appetite (Total (n = 18), All grades): 11 (61.1) n (%) | TEAE: Diarrhea (Total (n = 18), All grades): 5 (27.8) n (%) | TEAE: Disease progression (Total (n = 18), All grades): 1 (5.6) n (%) | TEAE: Fatigue (Total (n = 18), All grades): 9 (50.0) n (%) | TEAE: Hypoalbuminemia (Total (n = 18), All grades): 8 (44.4) n (%) | TEAE: Hyponatremia (Total (n = 18), All grades): 5 (27.8) n (%) | TEAE: Hypophosphataemic rickets (Total (n = 18), All grades): 1 (5.6) n (%) | TEAE: Jaundice cholestatic (Total (n = 18), All grades): 1 (5.6) n (%) | TEAE: Lymphangiosis carcinomatosa (Total (n = 18), All grades): 1 (5.6) n (%) | TEAE: Lymphocyte count decreased (Total (n = 18), All grades): 4 (22.2) n (%) | TEAE: Nausea (Total (n = 18), All grades): 13 (72.2) n (%) | TEAE: Neutrophil count decreased (Total (n = 18), All grades): 5 (27.8) n (%) | TEAE: Platelet count decreased (Total (n = 18), All grades): 11 (61.1) n (%) | TEAE: Pyrexia (Total (n = 18), All grades): 4 (22.2) n (%) | TEAE: Sepsis (Total (n = 18), All grades): 1 (5.6) n (%) | TEAE: Urinary tract infection (Total (n = 18), All grades): 1 (5.6) n (%) | TEAE: Vomiting (Total (n = 18), All grades): 5 (27.8) n (%) | TEAE: White blood cell count decreased (Total (n = 18), All grades): 9 (50.0) n (%) | TEAE: Alanine aminotransferase increased (Total (n = 18), Grade ≥ 3): 2 (11.1) n (%) | TEAE: Anemia (Total (n = 18), Grade ≥ 3): 3 (16.7) n (%) | TEAE: Aspartate aminotransferase increased (Total (n = 18), Grade ≥ 3): 1 (5.6) n (%) | TEAE: Constipation (Total (n = 18), Grade ≥ 3): 0 (0.0) n (%) | TEAE: Decreased appetite (Total (n = 18), Grade ≥ 3): 0 (0.0) n (%) | TEAE: Diarrhea (Total (n = 18), Grade ≥ 3): 0 (0.0) n (%) | TEAE: Disease progression (Total (n = 18), Grade ≥ 3): 1 (5.6) n (%) | TEAE: Fatigue (Total (n = 18), Grade ≥ 3): 0 (0.0) n (%) | TEAE: Hypoalbuminemia (Total (n = 18), Grade ≥ 3): 0 (0.0) n (%) | TEAE: Hyponatremia (Total (n = 18), Grade ≥ 3): 2 (11.1) n (%) | TEAE: Hypophosphataemic rickets (Total (n = 18), Grade ≥ 3): 1 (5.6) n (%) | TEAE: Jaundice cholestatic (Total (n = 18), Grade ≥ 3): 1 (5.6) n (%) | TEAE: Lymphangiosis carcinomatosa (Total (n = 18), Grade ≥ 3): 1 (5.6) n (%) | TEAE: Lymphocyte count decreased (Total (n = 18), Grade ≥ 3): 1 (5.6) n (%) | TEAE: Nausea (Total (n = 18), Grade ≥ 3): 0 (0.0) n (%) | TEAE: Neutrophil count decreased (Total (n = 18), Grade ≥ 3): 1 (5.6) n (%) | TEAE: Platelet count decreased (Total (n = 18), Grade ≥ 3): 4 (22.2) n (%) | TEAE: Pyrexia (Total (n = 18), Grade ≥ 3): 0 (0.0) n (%) | TEAE: Sepsis (Total (n = 18), Grade ≥ 3): 1 (5.6) n (%) | TEAE: Urinary tract infection (Total (n = 18), Grade ≥ 3): 1 (5.6) n (%) | TEAE: Vomiting (Total (n = 18), Grade ≥ 3): 0 (0.0) n (%) | TEAE: White blood cell count decreased (Total (n = 18), Grade ≥ 3): 1 (5.6) n (%) | Drug-related TEAE: anemia, frequency (all 18 patients): 38.9% | Grade ≥ 3 TEAE: ALT increased (all 18 patients): 2 n | Grade ≥ 3 TEAE: anemia (all 18 patients): 3 n | Grade ≥ 3 TEAE: hyponatremia (all 18 patients): 2 n | Grade ≥ 3 TEAE: platelet count decreased (all 18 patients): 4 n | TEAE: anemia, frequency (all 18 patients, all grades): 50.0% | TEAE: decreased appetite, frequency (all 18 patients, all grades): 61.1% | TEAE: fatigue, frequency (all 18 patients, all grades): 50.0% | TEAE: nausea, frequency (all 18 patients, all grades): 72.2% | TEAE: platelet count decreased, frequency (all 18 patients, all grades): 61.1% | TEAE: white blood cell count decreased, frequency (all 18 patients, all grades): 50.0% | Dose interruption because of decreased appetite (all cohorts): 2 n | Dose interruption because of nausea (all cohorts): 6 n | Dose interruption because of platelet count decreased (all cohorts): 4 n | Dose interruptions (all cohorts): ten patients | Dose reduction due to TEAEs (all cohorts): No patients required a dose reduction | Maximum tolerated dose (MTD) (days 1 to 21 of a 28-day cycle): 90 mg/day | Tolerability (once-daily 21/28-day schedule): well tolerated | Tolerability (once-daily 21/28-day schedule, listed as Milademetan): generally safe and well tolerated | Patients who developed serious TEAEs (four at 90 mg, one at 60 mg, one at 120 mg, eight serious TEAEs): Six patients | Changes in laboratory parameters (other than platelet count decreased), vital signs, electrocardiogram (hematology, blood chemistry, coagulation, urinalysis, vital signs, ECG): no clinically relevant changes | Patients with at least one drug-related TEAE (of 18 patients): 18 patients | Maximum tolerated dose (MTD) (once-daily 21/28-day schedule): 90 mg | Recommended dose for phase II (once-daily 21/28-day schedule): 90 mg | Withdrawal from the study because of TEAEs (one in 90-mg cohort, two in 120-mg cohort): Three patients withdrew | Serious TEAEs, percentage of patients (six out of 18 patients): 33.3%
